Only some compounds are listed: those with a hit (about 11% of all), similar ones and a draw of the others.
G6PDH counter – L. mesenteroides G6PDH inhibition counter-screen; inhibition, % at 5 µM; 200,000 tested, 0.12% active; Purified L. mesenteroides G6PDH, diaphorase/resazurin coupled fluorescence, 45 min
WT yeast gro inh – growth inhibition of WT yeast, mitochondrial fusion screen | mitochondrial fusion phenotypic screen, WT strain | inhibition, % at 10 µM | 190,000 tested, 2.1% active; in the data active means inhibition above about 58%; tested in S. cerevisiae
Diaph inh CS – diaphorase inhibition or chemical oxidation counter-screen; inhibition, % at 20 µM; 190,000 tested, 0.69% active; diaphorase resazurin-to-resorufin fluorescence, NADH, 16 min; bacterial (C. kluyveri) enzyme, not human;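 active means primary screen inhibition at 20 µM above a set limit, cut at about 50% in these data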;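 further: plate controls were DMSO with full reaction for no effect and wells lacking NADH for full effect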
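Test system: bacterial diaphorase enzyme (C. kluyveri); Quantity: 0.14 U/mL diaphorase, enzyme working solution; Times: reaction incubation of 16 min at room temperature; Measured by: fluorescence of resorufin formed from resazurin, Ex 544/Em 590 nm; Benchmarks: positive control minus NADH, DMSO neutral control.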
Diaph act CS – diaphorase activation or chemical reduction counter-screen; activation factor at 20 µM; Diaphorase/resazurin coupled assay, resorufin fluorescence, 16 min; hits give high values; 1 = vehicle wells, 0 = NADH-free wells; AID 1229; 190,000 tested, 0.005% active;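 active means diaphorase activity raised at least twofold by the compound at 20 µM; inactive means activation factor below 2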
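Material: Clostridium kluyveri diaphorase, purified enzyme; Quantity: enzyme 0.07 U/mL final; Medium: HEPES pH 7.4 buffer with MgCl2 and Tween 20; Dosing: single compound dose of 20 µM, 1% DMSO final; Schedule: 16 min reaction at room temperature; Measured by: red resorufin fluorescence at 544/590 nm excitation/emission.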
Lmaj promast – inhibitors of Leishmania major promastigote growth; Leishmania major promastigotes, resazurin fluorescence viability; inhibition, % at 10 µM; 200,000 tested, 9% active;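 further: promastigotes grown with compound for 44 hours at 28 °C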
Starred values were filed as active, the others as inactive; · = no result shown. Unless noted, no stated cut-off is given here; in the data, active means inhibition above about 50%; inactive means the rest.

SMILES	G6PDH counter	WT yeast gro inh	Diaph inh CS	Diaph act CS	Lmaj promast
O=S(=O)(c1ccc(-c2csc(-c3cccnc3)n2)cc1)N1CCCC1	5	-1	12	0.9	15
COC(=O)CCC(=O)COc1ccc(OC)cc1C#N	4	91*	16	0.8	-8
O=[N+]([O-])c1nn(-c2ccc3c(c2)OCCO3)n(O)c1=NC1CCCCCC1	0	13	17	0.8	87*
Cc1cccc(OCC(O)Cn2c(=N)n(CCN3CCCCC3)c3ccccc32)c1 (stereo not drawn)	3	4	8	0.9	100*
Cc1onc(-c2ccccc2)c1C(=O)N/N=C/c1cc2c(cc1Cl)OCO2	-2	3	30	0.7	100*
COc1ccc(N2C3=C(CC4=C2CC(C)(C)CC4=O)C(=O)CC(C)(C)C3)cc1	3	-6	23	0.8	100*
CCN1C(=O)C(C)S/C1=N\S(=O)(=O)c1ccc(Cl)s1 (stereo not drawn)	-2	11	15	0.8	-5
CCOC(=O)N1CCC(N2CCCC(C(=O)c3ccccc3OC)C2)CC1 (stereo not drawn)	8	-5	4	1	80*
O=C(NCCCN1CCOCC1)c1sc2cc(Cl)ccc2c1Cl	-2	32	6	0.9	92*
O=C(Nc1cccc2cccnc12)C1CCCC1	2	19	6	0.9	-4
CC(C)(C)NC(=O)NC(=O)COC(=O)c1ccc(OC(F)(F)F)cc1	3	10	13	0.9	-7
Cc1c(-c2ccn[nH]2)cc(NC(=O)c2ccc(Cl)cc2)c(=O)n1N	-3	-7	8	0.9	-3
Cc1ccc(CNC(=O)CN(C)S(=O)(=O)c2cccs2)cc1	1	4	3	1	1
COc1ccccc1OCC(=O)Nn1c(=S)[nH]c2ncccc2c1=O	-18	-28	3	1	-9
Cc1ccc(-c2cc(C(=O)NCC3CCCO3)no2)cc1 (stereo not drawn)	12	-7	17	0.8	13
CCOc1ccc(N(Cc2cc3ccc(C)cc3[nH]c2=O)S(C)(=O)=O)cc1	12	-11	19	0.8	0
OCC1(Cc2cccc(Cl)c2)CCCN(Cc2sc(N3CCCC3)nc2Cl)C1 (stereo not drawn)	2	29	23	0.8	14
CN1CCN(C(=O)CCc2ccc(S(=O)(=O)NC3CCCCC3)cc2)CC1	15	-3	21	0.8	4
COc1ccc(-c2cc(C(=O)NNC(=S)NC(=O)c3c(-c4ccccc4)noc3C)[nH]n2)cc1	-9	-2	34	0.7	63*
COc1cc(/C=N/NC(=O)c2ccc(C)nc2)cc([N+](=O)[O-])c1O	1	1	-2	1	6
Cc1cc(C(=O)NNC(=S)NC(=O)/C=C/c2ccccc2Cl)n[nH]1	-8	-1	39	0.6	78*
O=C(COC(=O)c1ccccc1S(=O)(=O)N1CCCCC1)NCC(F)(F)F	-2	-2	-11	1.1	2
CC1(C)CC(c2nc(-c3ccccc3)cs2)CCS1 (stereo not drawn)	-10	61*	10	0.9	-3
C=C(C)c1cccc(C(C)(C)NC(=O)N2CCN(CC(N)=O)CC2)c1	-2	-12	8	0.9	-2
CCOC(=O)C1=C(O)/C(=C\c2ccc(CNS(=O)(=O)c3ccc(Br)cc3)o2)N=C1C	-4	-21	52*	0.5	66*
SMILES	G6PDH counter	WT yeast gro inh	Diaph inh CS	Diaph act CS	Lmaj promast
N#Cc1ncc(-c2ccc3c(c2)OCCOCCOCCOCCOCCO3)nc1C#N	-7	-3	3	1	96*
CCc1ccc(/C=C2\SC(=S)N(CCC(=O)Nc3cc(C)on3)C2=O)cc1	8	-3	-5	1.1	-5
COc1ccc(OCC(O)CN2CCN(Cc3ccc4c(c3)OCO4)CC2)cc1 (stereo not drawn)	-2	-6	10	0.9	99*
CC(OC(=O)COc1ccccc1[N+](=O)[O-])C(=O)Nc1ccc(N2CCOCC2)cc1 (stereo not drawn)	0	-2	8	0.9	-2
N#C/C(=C\c1ccc[nH]1)S(=O)(=O)c1ccccc1	23	-12	-6	1.1	-4
O=C(Cn1c(=O)oc2cc(S(=O)(=O)N3CCCC3)ccc21)NCc1ccc(F)cc1	8	0	7	0.9	98*
Cc1cc(C(=O)CCl)c(C)n1CCc1ccc(F)cc1	1	3	10	0.9	100*
Cc1ccc(N2C(=O)CSC2c2c(F)cccc2Cl)cc1 (stereo not drawn)	6	5	18	0.8	4
COc1ccc(C(=O)C2CCCN(C(=O)c3noc4c3CCCC4)C2)c(C)c1 (stereo not drawn)	13	2	37	0.6	2
CN(C)CC(C)(C)CNS(=O)(=O)c1ccc(Cl)c(Cl)c1	2	17	5	0.9	80*
Cc1cc(C)nc(Sc2nc(Nc3ccccc3)nc(Sc3nc(C)cc(C)n3)n2)n1	-1	-16	14	0.9	0
Cc1nn(-c2ccccc2)c(Cl)c1/C=N/NC(=O)c1cccc(S(=O)(=O)N2CCCC2)c1	10	-2	9	0.9	-8
CCOC(=O)C1(Cc2ccccc2)CCN(Cc2ccc(C)s2)CC1	9	10	17	0.8	7
Cc1ccc(C)c(-n2c3nc(=O)[nH]c(=O)c-3cc3cc([N+](=O)[O-])ccc32)c1	33	-15	67*	0.3	97*
COc1ccccc1OCc1nnc(SCC(=O)c2cc(Cl)ccc2OC)o1	1	-7	24	0.8	-5
CC1OC(OCC2OC(Oc3c(-c4ccc(O)cc4)oc4cc(O)cc(O)c4c3=O)C(O)C(O)C2O)C(O)C(O)C1O (stereo not drawn)	16	3	12	0.9	-11
C/C(=N\n1nnnc1Nc1ccccc1)c1ccc(N)cc1	2	-58	-4	1	2
COc1ccc(CNC(=O)c2cccc(-c3ccc(C)c4ccccc34)n2)cc1	39	28	16	0.8	-1
COc1ccc(C2=NN(C(N)=S)C(c3ccco3)C2)cc1 (stereo not drawn)	3	-3	20	0.8	23
Cc1cc(C)c(C)c(S(=O)(=O)N2CCN(CC(=O)c3c(N)n(Cc4ccccc4)c(=O)n(C)c3=O)CC2)c1C	3	17	24	0.8	99*
CCN(Cc1ccccc1)c1ccc(/C=N/N=C(N)N)cc1	16	-24	-19	1.2	100*
CCCC(C(=O)NC1CCCCC1)N(Cc1ccco1)C(=O)CNS(=O)(=O)c1ccccc1 (stereo not drawn)	-1	20	12	0.9	63*
COc1ccc(C2=Nn3c(nnc3C3CCCCC3)SC2)cc1OC	3	-10	7	0.9	50*
Cc1[nH]n(-c2ccccc2)c(=O)c1C(C[N+](=O)[O-])c1ccc(F)cc1 (stereo not drawn)	6	6	25	0.8	60*
Cc1cc(-c2ccc(NC(=O)[C@@H]3CCCC[C@@H]3C(=O)O)c(C)c2)ccc1NC(=O)[C@@H]1CCCC[C@@H]1C(=O)O	26	5	3	1	-6
Nc1c2c(nc3ccccc13)CCCC2	7	-1	2	1	36
